Data set [1] can be described thus: Drug level in mouse urine at 100 mg/kg, po measured after 6 hrs. The class given is ADME, organism-based. Conditions: read-out: Drug uptake; call rule not given here. The arrangement: dose 100 mg/kg, route oral. The method in brief: (§1)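 Oral dosing in mice. Urine and plasma compound levels quantified by LC-MS/MS in selected reaction monitoring mode. The phenolic biphenyl hydrolysis product (R group) in urine was monitored at transition 285/254.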

Data set [2] can be described thus: Binding affinity to biotinylated Escherichia coli FimH-lectin domain after 30 mins by biolayer interferometry method. The essentials: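 FimH lectin domain biotinylated 1:1, loaded at 50μg/ml in HBS (20mM HEPES pH 7.5, 150mM NaCl) onto streptavidin tips, biocytin-blocked. Compound applied as 7 twofold dilutions in HBS for 10 min association, then 30 min dissociation, 30°C with shaking. Referenced to biocytin-blocked pins for drift and nonspecific binding. Kd from global kinetic fitting.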

The test system of data set [3] is Escherichia coli. In words: Antibacterial activity against Escherichia coli K-12 ATCC 25404 assessed as inhibition of biofilm formation after 2 hrs by confocal laser microscopic analysis. The class given is functional, organism-based.
Data set [4] deals with Mus musculus. In words: Stability in mouse urinary tract infection model assessed as hydrolysis of glycosidic bond at 10 to 200 mg/kg, po. Type of data set: ADME, organism-based, Urine. More on the design: dose 10-200 mg/kg, route oral. Conditions: in vivo. The method in brief:
as §1

Data set [5] can be described thus: Plasma concentration in mouse at 100 mg/kg, po measured after 6 hrs. The class given is ADME, organism-based. More on the design: dose 100 mg/kg, route oral. The method in brief: as §1
Data set [6] can be described thus: Effective permeability of the compound by PAMPA assay. Type of data set: ADME. The arrangement: unit not given here. Background: In PAMPA a lipid-coated filter parts donor from acceptor wells.
Data set [7] deals with Mus musculus. In words: Ratio of drug uptake in mouse urine to plasma at 50 mg/kg, po measured after 6 hrs. Conditions: in vivo.
The nature of data set [8]: Drug metabolism in mouse urine assessed as formation of phenolic biphenyl metabolite at 10 to 200 mg/kg, po. The arrangement: dose 10-200 mg/kg, route oral. The settings on record: in vivo. The class given is ADME, organism-based. The method in brief: as §1
In data set [9] the test system is Escherichia coli. Nature of the data set: Binding affinity to […] Escherichia coli FimH-lectine domain assessed as melting temperature at 100 uM by differential scanning fluorometric assay. The method in brief: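 Untagged FimH lectin domain (residues 1–158 of UPEC J96 FimH), 5 µg in a 50 µl reaction of HBS (20mM HEPES pH 7.5, 150mM NaCl). Compound at 100µM final, diluted from DMSO stocks, with SYPRO Orange at 5X final. Controls were FimH alone plus 0.2% DMSO. Melt curve ran from 20–90°C in 0.5 °C steps of 15 s each, with fluorescence read on the HEX channel.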

The results in this text go back to ChEMBL document CHEMBL2057137, “Lead optimization studies on FimH antagonists: discovery of potent and orally bioavailable ortho-substituted biphenyl mannosides” (J Med Chem, 2012).

One may read the Kd as the constant that tells how readily two partners part at equilibrium. As usually defined, the IC50 is the concentration that inhibits the measured activity by half. With `CNC(=O)c1cc(C(=O)NC)cc(-c2ccc(O[C@H]3O[C@H](CO)[C@@H](O)[C@H](O)[C@@H]3O)cc2)c1`, the values for the concentration at 6 h in data set [1] and in data set [5] were 4850 nM and 10 nM, respectively. In addition, the equilibrium dissociation constant (Kd) in [2] was 0.14 nM. The MED in the data set with Escherichia coli [3] is 0.74 µM. Further, the IC50 in the data set on Escherichia coli [3] (Escherichia coli, K-12 ATCC 25404, 2 h) was determined as 740 nM. For the same molecule, the Stability result with Mus musculus [4] was “Unstable”. Further, the “log Pe” value in [6] is -4.51. The Ratio with Mus musculus [7] is reported as 10. Moreover, the Drug metabolism result in data set [8] is listed as “Active”. For the same molecule, in the data set on Escherichia coli [9], the Tm was found to be 74.4 °C.
